From PubChem
ERAP1 HTS inh: blocks human ERAP1 aminopeptidase activity; Q9NZ08; recombinant ERAP1, Leu-AMC fluorescence, 60 min; inhibition, % at 10.7 µM; hit rate 0.15% among 340,000;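 active = mean replicate inhibition of at least 30%, or all replicates individually reaching that 30% level; inactive = mean below 30% and not every replicate reaching it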;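 note: 0% = neutral control wells and 100% = L-leucinethiol positive control wells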
S100A4 inh HTS: inhibitors of human S100A4 binding to myosin IIA peptide; P26447; S100A4/TAMRA-MyoIIA peptide fluorescence polarization; inhibition, % at 10.7 µM; hit rate 0.14% among 360,000;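 active = mean inhibition of at least 70% across replicates, with every replicate also reaching that level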
Target sequence (P26447 whole entry, looked up): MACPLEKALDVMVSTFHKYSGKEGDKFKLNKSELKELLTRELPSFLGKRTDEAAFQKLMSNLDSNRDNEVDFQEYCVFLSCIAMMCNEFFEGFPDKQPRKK
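System – human S100A4 monomer protein, biochemical binding assay · Buffer or medium – Calcium-containing HEPES buffer, pH 7.2 · Timing – 5 min between mix addition and reading · Also added – TAMRA-labelled myosin IIA heavy-chain peptide probe, 5 nM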
CFTR F508del cor: correctors of CFTR F508del function in bronchial epithelial cells | CFBE cells, YFP halide quenching; stimulated with forskolin plus potentiator P3; % fluorescence drop versus neutral controls | activity (quench increase), % at 7.58 µM | hit rate 0.36% among 350,000;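 active = mean added fluorescence quench of at least 8% versus neutral control, with both replicates also reaching 8%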;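 note: cells transiently co-express mutant CFTR-F508del with the halide-sensitive YFP; corrector assay measuring rescue of mutant channel to the surface after 24 h compound exposure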
SIRT5 inh: sirtuin-5 (human) deacylase inhibition; Purified SirT5, succinyl-peptide AMC, trypsin-coupled fluorescence; inhibition, % at 15 µM; hit rate 1.1% among 330,000; Q9NXA8; in the data active = inhibition above about 15%
Target sequence (Q9NXA8 whole entry, looked up): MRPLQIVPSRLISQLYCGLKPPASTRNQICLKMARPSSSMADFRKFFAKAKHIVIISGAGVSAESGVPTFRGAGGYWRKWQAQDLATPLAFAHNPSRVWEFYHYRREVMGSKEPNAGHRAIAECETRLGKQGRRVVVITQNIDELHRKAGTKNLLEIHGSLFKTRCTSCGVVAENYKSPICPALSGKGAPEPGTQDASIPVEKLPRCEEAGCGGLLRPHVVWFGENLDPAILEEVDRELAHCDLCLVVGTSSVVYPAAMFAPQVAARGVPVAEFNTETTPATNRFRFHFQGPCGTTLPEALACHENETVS
Ecoli rRNA inh: inhibits bacterial ribosomal RNA function over humanized ribosomes | E. coli WT GFP vs humanized-ribosome RFP mutants, fluorescence, 24 h; hits give low values; DMSO median 0, no signal -100 | GFP signal change (wild-type ribosome), % (no concentration beside the values) | hit rate 1.6% among 350,000;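 active = significant combined selectivity score with lowered wild-type GFP, culture density cut under 30%, mutant RFP and density less affected; inactive = any of these conditions unmet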
Starred values were filed as active, the others as inactive; . = no result given. An excerpt weighted towards active compounds, which were near 3.1% of everything screened.

SMILES | ERAP1 HTS inh | S100A4 inh HTS | CFTR F508del cor | SIRT5 inh | Ecoli rRNA inh
C[C@H](CO)N1C[C@H](C)[C@@H](CN(C)C(=O)c2ccccc2)OCCCC[C@H](C)Oc2ccc(N(C)C)cc2C1=O | . | . | 4 | . | -3
O=C(O)C(F)=C1c2ccccc2-c2ccccc21 | -12 | -12 | -2 | -3 | -30*
CC[n+]1c(C)n(C)c2cc(S(=O)(=O)N(C)C)ccc21 | 51* | -6 | -1 | -3 | 17
C[C@@H]1CN([C@H](C)CO)C(=O)c2cc(NC(=O)Cc3ccccc3)ccc2O[C@@H]1CN(C)S(C)(=O)=O | 2 | 6 | 8.0* | -2 | 1
C[C@H]1CN([C@@H](C)CO)C(=O)c2cc(-c3cccc(F)c3)cnc2O[C@H]1CN(C)CC1CCOCC1 | -1 | -6 | 1 | -2 | 0
O=C(N/N=C/c1ccccn1)c1ccc(NC(=O)c2ccccc2Cl)cc1 | -2 | -5 | 1 | 1 | -21*
COc1ccc2c3c([nH]c2c1)[C@@H](CO)N(C(C)=O)CC31CN(C(=O)Nc2ccccc2F)C1 | . | . | -2 | . | 1
COc1cc(/C=C2/SC(=S)N(CC(=O)O)C2=O)ccc1OC(=O)c1cccs1 | -4 | -5 | 4 | 8 | -19*
Cc1ccc(S(=O)(=O)N2CCOCC2)cc1NC(=O)COC(=O)c1ccc(Cl)nc1 | 0 | -2 | 10* | -3 | 3
Cc1nn(-c2ccccc2)c(C)c1-c1cc(C(=O)N/N=C/c2ccc(O)cc2)[nH]n1 | 1 | 4 | 2 | 1 | -24*
COc1ccc(C[C@H]2CCn3cc(nn3)COC[C@H](CC(C)C)NC2=O)cc1 | 3 | -2 | . | 1 | -3
N#C/C(=C\c1ccc(O)c(O)c1)C(=O)NCCc1ccccc1 | 2 | -1 | -6 | 4 | -47
O=C(C[C@@H]1CC[C@@H]2[C@H](COC[C@H](O)CN2C(=O)c2ccccc2)O1)N1CCOCC1 | 0 | 15 | 1 | -1 | 2
N#CC1=C(N)Oc2cc(N)ccc2C1c1cccc(F)c1 (stereo not given) | -1 | 4 | 10* | -3 | 16
Cc1cc(S(=O)(=O)N(Cc2ccc(C(C)C)cc2)CC2CCCO2)ccc1-n1cnnn1 (stereo not given) | -2 | 9 | . | . | -21*
COc1ccc(/C=C(\NC(=O)c2ccccc2)C(=O)OC[C@@H]2CCC[N+]3(C)CCCCC23)cc1OC (stereo not given in full) | 39* | -7 | 2 | 2 | 21
COc1ccc(C2Nc3ccccc3C(=O)N2NS(C)(=O)=O)c(OC)c1 (stereo not given) | -8 | -6 | -1 | 15* | 5
C[C@H](CO)N1C[C@H](C)[C@H](CN(C)C(=O)Nc2ccc(C(F)(F)F)cc2)Oc2c(NS(=O)(=O)c3ccc(F)cc3)cccc2C1=O | 0 | 4 | 2 | 1 | -1
COc1cccc(NC(=O)NCCc2ccc(Cl)cc2)c1 | 11 | 4 | 0 | 1 | -24*
O=C(Nc1cccc(Cl)c1)N[C@H]1CC[C@H](CCNC(=O)C2CCCC2)O[C@H]1CO | 3 | 132* | 2 | 6 | -1
O=C1CN(C(=O)NCC(=O)N[C@H](Cc2ccccc2)C(=O)O)c2ccccc2N1 | -1 | -10 | 2 | 0 | .
O=C(COc1ccccc1/C=C1/NC(=O)NC1=O)Nc1ccccc1 | 21 | -1 | 2 | -4 | -26*
Cc1ccccc1C(=O)NNC(=S)NC(=O)COc1ccccc1 | 1 | 5 | -4 | -4 | -22*
COCCCNC(=S)N/N=C/c1ccc2ccccc2c1 | 8 | 4 | -3 | 4 | -32*
O=C(c1ccncc1)N1CC2(C1)[C@@H](c1ccccc1)[C@@H](CO)N2CC1CCCC1 | 1 | 7 | -1 | 18* | -5
SMILES | ERAP1 HTS inh | S100A4 inh HTS | CFTR F508del cor | SIRT5 inh | Ecoli rRNA inh
CC1S/C(=N/N=C/c2ccco2)N(Cc2ccc(F)cc2)C1=O (stereo not given) | 6 | 4 | 2 | -3 | -10
CC=Cc1ccc2n(c1=O)C[C@@H]1[C@@H](CO)[C@H](C(=O)NCC3CC3)[C@H]2N1C(=O)CC (mixture of isomers) | -1 | 4 | -5 | -24 | 0
COc1ccccc1C#Cc1ccc([C@@H]2[C@H]3CN(C(=O)C4CCC4)CCCCN3[C@H]2CO)cc1 | 1 | 10 | 0 | -2 | -41
O=C1C=CC(=O)c2c(O)c(CO)c(CO)c(O)c21 | -1 | 1 | -1 | 15* | -18
Cc1cc(/C=C2/NC(=O)N(Cc3ccccc3F)C2=O)c(C)n1C(C)C | 3 | -5 | -4 | 112* | 5
C[C@@H]1CCCCO[C@H](CN(C)C(=O)c2ccncc2)[C@H](C)CN([C@@H](C)CO)C(=O)c2cc(NS(=O)(=O)c3cn(C)cn3)ccc2O1 | -1 | 2 | -3 | -2 | 4
CNC[C@H]1Oc2ccc(NS(=O)(=O)c3c(C)noc3C)cc2C(=O)N([C@@H](C)CO)C[C@@H]1C | -1 | -6 | -4 | 1 | 1
O=C(NC1CCCCC1)[C@@H]1[C@@H](CO)[C@@H]2Cn3c(cccc3=O)[C@H]1N2CC1CCCC1 | -8 | 2 | 2 | 3 | -2
O=C1Nc2ccc(Br)cc2C1Cc1ccccc1F (stereo not given) | 0 | -4 | . | 9 | -4
O=C(CC1Sc2ccccc2NC1=O)NNc1cccc(Cl)c1Cl (stereo not given) | -1 | 2 | 8.3* | -3 | -8
COc1cccc(NC(=O)N(C)C[C@H]2OCc3cn(nn3)CCCC(=O)N([C@H](C)CO)C[C@H]2C)c1 | . | . | 1 | . | 0
O=C(NCCCN1CCCC1=O)c1ccccc1OCc1ccc(Cl)cc1Cl | 1 | 9 | 3 | -4 | -31*
COC(=O)CC1(c2ccc(OC)cc2)C(=O)c2ccccc2C1=O | 7 | -1 | -1 | 0 | -26*
C[C@@H]1CN([C@@H](C)CO)C(=O)c2cccc(NC(=O)CCCCCC(=O)Nc3ccccc3N)c2O[C@@H]1CN(C)C | -2 | 8 | 2 | -6 | 6
COc1ccc(NC(=S)NCc2cccnc2)cc1 | 0 | 3 | -1 | -2 | -4
CSc1nc2ccc(NS(=O)(=O)c3ccc(CNC(C)=O)cc3)cc2s1 | 2 | 3 | -1 | 2 | 1
O=C(C[C@H]1CC[C@H]2[C@@H](COC[C@@H](O)CN2C(=O)c2cccnc2)O1)NCc1ccc(Cl)cc1 | -4 | -27 | 1 | 4 | 1
CC(C)(C)c1n[nH]c2c1CCCC2 | -4 | -6 | 0 | 42* | 20
COCCNC(=O)C[C@@H]1CC[C@@H]2[C@H](COc3ccc(NC(=O)Nc4cccc(F)c4)cc3C(=O)N2C)O1 | -3 | 17 | -3 | 1 | 2
